The text below walks through data of ChEMBL document CHEMBL3044571, “Identification of novel inhibitors of 1-aminocyclopropane-1-carboxylic acid synthase by chemical screening in Arabidopsis thaliana” (J Biol Chem, 2010).

The test system of experiment [1] is Arabidopsis thaliana. In words: Inhibition of ethylene biosynthesis in Arabidopsis thaliana eto1-4 expressing 5 x EBS::LUC assessed as decrease ethylene level at 10 uM 3 days after germination in dark. The format is functional, organism-based.
Experiment [2] concerns the target T1, 1-aminocyclopropane-1-carboxylate synthase 5 (Arabidopsis thaliana, UniProt Q37001).
T1 sequence (Q37001 whole entry): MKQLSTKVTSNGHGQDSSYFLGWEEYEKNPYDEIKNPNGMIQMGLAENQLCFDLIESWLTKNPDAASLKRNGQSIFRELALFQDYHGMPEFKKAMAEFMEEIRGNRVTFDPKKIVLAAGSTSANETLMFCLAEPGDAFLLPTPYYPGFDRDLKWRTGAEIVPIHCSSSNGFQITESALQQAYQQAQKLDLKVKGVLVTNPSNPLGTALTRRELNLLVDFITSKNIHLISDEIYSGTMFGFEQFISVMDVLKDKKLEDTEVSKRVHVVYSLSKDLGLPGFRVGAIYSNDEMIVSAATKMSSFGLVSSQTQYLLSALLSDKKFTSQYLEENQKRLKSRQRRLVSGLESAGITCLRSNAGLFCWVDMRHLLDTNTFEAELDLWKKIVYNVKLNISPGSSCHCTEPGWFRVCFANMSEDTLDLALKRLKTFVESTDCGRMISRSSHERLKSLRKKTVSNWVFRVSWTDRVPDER
As to the kind of experiment: Uncompetitive inhibition of Arabidopsis thaliana recombinant ACS5 expressed in Escherichia coli (BL21) assessed as oxidation of ACC to ethylene by Lineweaver-Burk plot analysis.

In experiment [3] the test system is Arabidopsis thaliana. As to the kind of experiment: Inhibition of triple response phenotype in Arabidopsis thaliana seedlings expressing 35S::EIN3 by measuring hypocotyl elongation at 10 uM 3 days after germination in dark. The format is functional, organism-based.
Experiment [4] deals with Arabidopsis thaliana. In words: Inhibition of triple response phenotype in Arabidopsis thaliana seedlings expressing 35S::EIN3 by measuring hypocotyl elongation up to 50 uM 3 days after germination in dark. Format: functional, organism-based.
Experiment [5] deals with Arabidopsis thaliana. In words: Inhibition of triple response phenotype in Arabidopsis thaliana seedlings expressing eto1-4 mutant by measuring hypocotyl elongation at 10 uM 3 days after germination in dark. Format: functional. The conditions noted are these: 72 h.
Experiment [6] relates to Arabidopsis thaliana. In words: Inhibition of triple response phenotype in Arabidopsis thaliana seedlings expressing eto2-1 mutant by measuring hypocotyl elongation at 10 to 30 uM 3 days after germination in dark. Format: functional, organism-based.
The subject of experiment [7] is Arabidopsis thaliana. In words: Inhibition of triple response phenotype in Arabidopsis thaliana seedlings expressing ctr1-1 mutant by measuring hypocotyl elongation up to 50 uM 3 days after germination in dark. Format: functional, organism-based.
In experiment [8] the test system is Arabidopsis thaliana. As to the kind of experiment: Inhibition of triple response phenotype in Arabidopsis thaliana seedlings expressing eto1-4 mutant and 5 x EBS::LUC by measuring hypocotyl elongation at >5 uM 3 days after germination in dark. The format is functional, organism-based. Put shortly:
(§1)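 Etiolated eto1-4 seedlings grown 3 days in the dark at 22°C on 0.5xMS agar containing graded compound, STS or AVG, with DMSO control. Seeds bleach-sterilized and stratified 3–4 days at 4°C beforehand. Hypocotyl length measured from stereomicroscope images; means of n ≥30 seedlings.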

Experiment [9] relates to Arabidopsis thaliana. As to the kind of experiment: Inhibition of triple response phenotype in Arabidopsis thaliana seedlings expressing ctr1-1 mutant by measuring hypocotyl elongation at 10 uM 3 days after germination in dark. The format is functional, organism-based.
Experiment [10] relates to Arabidopsis thaliana. In words: Inhibition of triple response phenotype in Arabidopsis thaliana seedlings expressing eto1-4 mutant and 5 x EBS::LUC by measuring hypocotyl elongation at 0.1 to 1 uM 3 days after germination in dark. Format: functional, organism-based. Put shortly: as §1
Experiment [11] deals with Arabidopsis thaliana. As to the kind of experiment: Inhibition of triple response phenotype in Arabidopsis thaliana seedlings expressing eto1-4 mutant by measuring hypocotyl elongation up to 50 uM 3 days after germination in dark. The format is functional, organism-based.
The test system of experiment [12] is Arabidopsis thaliana. As to the kind of experiment: Inhibition of ethylene biosynthesis in Arabidopsis thaliana eto1-4 expressing 5 x EBS::LUC assessed as decrease ethylene level at 10 uM 3 days after germination in dark relative to aminoethoxyvinylglycine. The format is functional. Particulars: 72 h.
In experiment [13] the target is T1, 1-aminocyclopropane-1-carboxylate synthase 5. In words: Inhibition of Arabidopsis thaliana recombinant ACS5 expressed in Escherichia coli (BL21) assessed as oxidation of ACC to ethylene preincubated for 30 min measured after 10 min by gas chromatography. An outline of the steps: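 His-tagged recombinant ACS5 expressed in E. coli (IPTG induction, 16°C, 18 h) and purified on a HisTrap column. Enzyme (1 μg) in 2 ml buffer A (pH 8.0) with 10 μM PLP and 250 μM SAM, plus graded compound or DMSO, for 30 min at 25°C. Stopped with HgCl2 and NaOH:bleach, which oxidize ACC to ethylene, quantified by GC against an ACC standard curve. Duplicate, repeated ≥3 times.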

Experiment [14] relates to Arabidopsis thaliana. As to the kind of experiment: Inhibition of triple response phenotype in Arabidopsis thaliana seedlings expressing eto1-4 mutant and 5 x EBS::LUC by measuring hypocotyl elongation at 1 to 5 uM 3 days after germination in dark. The format is functional, organism-based. An outline of the steps:
as §1

Activity calls are given as the source filed them. The rule behind the calls is not given here.

As for `COc1ccc(C2CC(=O)c3cnc(Nc4ccccc4)nc3C2)cc1` (centres undefined), the inhibition entry in experiment [1], in experiment [6], in experiment [8], in experiment [10] and in experiment [11] was “Active” each time. Also, the Ki in [2] is 23 nM. The inhibition entry in experiment [3], in experiment [4], in experiment [7] and in [9] was “inactive” each time. The figures for the inhibition at 10 µM in experiment [5] and in [12] were 77% and 93%, respectively.
As for `NCCO/C=C/C(N)C(=O)O` (centres undefined) [AMINOETHOXYVINYLGLYCINE], in experiment [2], the Ki was found to be 15 nM. In addition, the IC50 in experiment [13] was 700 nM. This compound also registered an inhibition at 10 µM in experiment [5] of 100%. Further, the inhibition entry in experiment [6] and in [14] was “Active” each time.
As to `CC1(C)CC(=O)c2cnc(Nc3ccc(F)cc3)nc2C1`, the inhibition at 10 µM in experiment [12] was found to be 36%.
Regarding `O=S(O)(O)=S` [SILVER THIOSULFATE], the inhibition at 10 µM in [5] (tested as the Ag salt or complex) was determined as 84%.
With `Cc1nc(Nc2ccccc2)nc2c1C(=O)CC(C)(C)C2`, the inhibition at 10 µM in experiment [12] stood at 67%.
Regarding `O=C1CC(c2ccccc2Cl)Cc2nc(NC3CCCC3)ncc21` (centres undefined), the inhibition at 10 µM in experiment [5] came to 54%; in [12], 91%.
`CC1CC(=O)c2cnc(NCc3ccccc3)nc2C1` (centres undefined): the inhibition at 10 µM in [12] was determined as 54%.
For the compound `CC1CC(=O)c2cnc(Nc3ccccc3)nc2C1` (centres undefined), the inhibition at 10 µM worked out at 28% in experiment [5] and 82% in [12].
Taken in the same sequence, the figures for `CC1(C)CC(=O)c2cnc(Nc3ccccc3)nc2C1` were 29% and 77%.
For the compound `Cc1ccc(C2CC(=O)c3cnc(NC4CCCC4)nc3C2)cc1` (centres undefined), the inhibition entry in [1], in experiment [6], in experiment [8], in [10] and in experiment [11] was “Active” throughout. Also, the inhibition result in experiment [3], in experiment [4], in [7] and in [9] was “inactive” in each case. In addition, the values for the inhibition at 10 µM in [5] and in experiment [12] were 66% and 87%, respectively.
As to `CC1(C)CC(=O)c2cnc(NC3CCCC3)nc2C1`, the inhibition entry in experiment [1], in experiment [6] and in experiment [11] was “Active” throughout. The inhibition entry in experiment [3], in experiment [4], in [7] and in experiment [9] was “inactive” each time. Also, the IC50 in experiment [13] was found to be 7900 nM. Also, the inhibition at 10 µM was determined as 55% in experiment [5] and 87% in [12].
Take `CCCCNc1ncc2c(n1)CC(c1ccccc1)CC2=O` (centres undefined): the inhibition at 10 µM in experiment [5] was 43%; in experiment [12] it was 92%.
As to `CC1(C)CC(=O)c2cnc(NCc3ccccc3)nc2C1`, the inhibition at 10 µM in [12] stood at 45%.
On the same count and under the same terms, as for `CCCCc1nc(N)nc2c1C(=O)CC(C)(C)C2`, the figure is 22%; as for `Cc1nc(Nc2ccc(F)cc2)nc2c1C(=O)CC(C)(C)C2`, 9%.
Still for that read-out and setting: as for `CC1(C)CC(=O)c2cnc(NCc3ccc(F)cc3)nc2C1`, the figure is 69%.

A word on the inhibition: it is the change of the read-out against control, counted positive when it falls. The Ki is a dissociation constant, usually derived from enzyme kinetics or from competition with a known ligand. Broadly, the IC50 is the point on the concentration scale where inhibition reaches its midpoint.
